According to ChEMBL document CHEMBL5108074 (J Med Chem, 2022):
Values after ≈ are worked out from the molar mass of the structure shown.

Legend:
[1] = Apparent permeability of the compound across apical side to basolateral side in human Caco-2 cells incubated for 1 hr by LC-MS/MS analysis; conditions: caco-2, 1 h
[2] = Metabolic stability in human liver microsomes assessed as intrinsic clearance per mg of protein measured upto 60 mins in presence of NADPH regenerating system by LC-MS/MS analysis; format: ADME, Microsome; conditions: microsomes, 1 h
[3] = Thermodynamic solubility of the compound in FaSSIF at 1 mg/ml at pH 6.5 measured after 4 hrs; format: physicochemical
Outline: (§1)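 Compound (nominal 1 or 100 mg/mL as free base) added to biorelevant medium preheated to 37 °C: FaSSGF at pH 1.6 or FaSSIF at pH 6.5. Vortexed, then shaken 4 h at 37 °C (~500 rpm). Centrifuged at 15000g for 10 min at 37 °C. Supernatant diluted and quantified against calibration standards. Crystalline material used where stated.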

[4] = Thermodynamic solubility of the compound in FaSSGF at 1 mg/ml at pH 1.6 measured after 4 hrs; format: physicochemical; outline: as §1
[5] = Clearance in Sprague-Dawley rat blood at 1 mg/kg, iv measured upto 24 hrs by LC-MS analysis; format: ADME, organism-based; conditions: whole blood
Outline: (§2)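 Male Sprague-Dawley rats, two per route, single dose. IV: 1 mg/kg given as 1 mL/kg of a nominal 1 mg/mL formulation in vehicle. PO: 10 mg/kg given as 5 mL/kg of a 2 mg/mL formulation. PK parameters from noncompartmental analysis. Clearance expressed relative to rat liver blood flow of 80 mL/min/kg.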

[6] = Clearance in Beagle dog blood at 1 mg/kg, iv measured upto 24 hrs by LC-MS analysis; format: ADME, organism-based, Canis lupus familiaris; conditions: whole blood
[7] = Clearance in Sprague-Dawley rat assessed as liver blood flow at 1 mg/kg, iv measured upto 24 hrs by LC-MS analysis; format: ADME, organism-based; conditions: in vivo; outline: as §2
[8] = Clearance in Beagle dog assessed as liver blood flow at 1 mg/kg, iv measured upto 24 hrs by LC-MS analysis; format: ADME, organism-based, Canis lupus familiaris; conditions: in vivo
[9] = Volume of distribution at steady state in Beagle dog at 1 mg/kg, po and 1 mg/kg, iv measured upto 24 hrs by LC-MS analysis; format: ADME, organism-based, Canis lupus familiaris; conditions: in vivo
[10] = Half life in Sprague-Dawley rat at 10 mg/kg, po and 1 mg/kg, iv measured upto 24 hrs by LC-MS analysis; format: ADME, organism-based; conditions: in vivo; outline: as §2
[11] = Half life in Beagle dog at 1 mg/kg, po and 1 mg/kg, iv measured upto 24 hrs by LC-MS analysis; format: ADME, organism-based, Canis lupus familiaris; conditions: in vivo
[12] = Oral bioavailability in Sprague-Dawley rat at 10 mg/kg measured upto 24 hrs by LC-MS analysis; format: ADME, organism-based; conditions: in vivo; outline: as §2
[13] = Oral bioavailability in Beagle dog at 1 mg/kg measured upto 24 hrs by LC-MS analysis; format: ADME, organism-based, Canis lupus familiaris; conditions: in vivo
[14] = target: Voltage-gated inwardly rectifying potassium channel KCNH2 (Homo sapiens, UniProt Q12809); test: Inhibition of hERG expressed in CHO cells by whole cell patch clamp assay; format: toxicity, cell-based
Outline: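 hERG K+ current recorded by automated whole-cell patch clamp in CHO cells stably expressing hERG. Concentrations tested up to a maximum of 33 μM.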

Cytochrome P450 1A2 = target: T1, Cytochrome P450 1A2 (Homo sapiens, UniProt P05177); test: Inhibition of CYP1A2 in human liver microsomes assessed as reduction in acetaminophen metabolite formation incubated for 30 mins in presence of NADPH by LC-MS/MS analysis; format: ADME, Microsome
T1 sequence (P05177 whole entry): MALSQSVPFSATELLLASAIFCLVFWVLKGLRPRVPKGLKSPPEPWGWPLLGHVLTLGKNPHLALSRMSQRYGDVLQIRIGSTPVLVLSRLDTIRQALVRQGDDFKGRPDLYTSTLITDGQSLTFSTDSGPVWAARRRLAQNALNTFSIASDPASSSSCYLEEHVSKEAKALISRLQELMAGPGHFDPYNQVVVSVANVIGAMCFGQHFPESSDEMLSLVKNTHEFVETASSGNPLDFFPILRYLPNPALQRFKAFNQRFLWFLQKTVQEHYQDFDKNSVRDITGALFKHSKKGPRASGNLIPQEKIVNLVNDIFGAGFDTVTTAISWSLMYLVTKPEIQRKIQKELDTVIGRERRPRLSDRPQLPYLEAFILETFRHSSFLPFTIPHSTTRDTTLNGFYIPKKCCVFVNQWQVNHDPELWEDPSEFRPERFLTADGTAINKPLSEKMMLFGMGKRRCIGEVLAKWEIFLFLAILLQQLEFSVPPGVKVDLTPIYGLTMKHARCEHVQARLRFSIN

Cytochrome P450 2C9 = Cytochrome P450 2C9 (Homo sapiens, UniProt P11712); test: Inhibition of CYP2C9 in human liver microsomes assessed as reduction in 4 hydroxy-diclofenac metabolite formation incubated for 30 mins in presence of NADPH by LC-MS/MS analysis; format: ADME, Microsome
Cytochrome P450 2C19 = Cytochrome P450 2C19 (Homo sapiens, UniProt P33261); test: Inhibition of CYP2C19 in human liver microsomes assessed as reduction in 4-hydroxymephenytoin metabolite formation incubated for 30 mins in presence of NADPH by LC-MS/MS analysis; format: ADME, Microsome
Cytochrome P450 2D6 = Cytochrome P450 2D6 (Homo sapiens, UniProt P10635); test: Inhibition of CYP2D6 in human liver microsomes assessed as reduction in dextrorphan metabolite formation incubated for 30 mins in presence of NADPH by LC-MS/MS analysis; format: ADME, Microsome
Cytochrome P450 3A4 [15] = target: T2, Cytochrome P450 3A4 (Homo sapiens, UniProt P08684); test: Inhibition of CYP3A4 in human liver microsomes assessed as reduction in 6beta-hydroxymidazolam metabolite formation using midazolam as substrate incubated for 30 mins in presence of NADPH by LC-MS/MS analysis; format: ADME, Microsome
Cytochrome P450 3A4 [16] = target: T2, Cytochrome P450 3A4; test: Inhibition of CYP3A4 in human liver microsomes assessed as reduction in 6beta-hydroxytestosterone metabolite formation using testosterone as substrate incubated for 30 mins in presence of NADPH by LC-MS/MS analysis; format: ADME, Microsome
Plasma kallikrein [17] = target: T3, Plasma kallikrein (Homo sapiens, UniProt P03952); test: Inhibition of DXS induced human whole plasma kallikrein using H-D-Pro-Phe-Arg-AFC as substrate preincubated for 5 mins followed by DXS stimulation by fluorometer analysis; format: cell-free
Plasma kallikrein [18] = target: T3, Plasma kallikrein; test: Inhibition of human plasma kallikrein using H-D-Pro-Phe-Arg-AFC as flurogenic substrate preincubated for 5 mins followed by substrate addition by fluorometer analysis; format: cell-free
[19] = Kinetic solubility of the compound in 0.1N HCl
[20] = Kinetic solubility of the compound in aqueous assay buffer at pH 7.7
[21] = Thermodynamic solubility of the compound in FaSSIF at 1 mg/ml at pH 6.5 using crystalline form of sample measured after 4 hrs; format: physicochemical; conditions: simulated gi fluid, pH 6.5, 4 h; outline: as §1
[22] = Thermodynamic solubility of the compound in FaSSGF at 1 mg/ml at pH 1.6 using crystalline form of sample measured after 4 hrs; format: physicochemical; conditions: pH 1.6, 4 h; outline: as §1
Cytochrome P450 2B6 = Cytochrome P450 2B6 (Homo sapiens, UniProt P20813); test: Inhibition of CYP2B6 in human liver microsomes assessed as reduction in hydroxybupropion metabolite formation incubated for 30 mins in presence of NADPH by LC-MS/MS analysis; format: ADME, Microsome
Cytochrome P450 2C8 = Cytochrome P450 2C8 (Homo sapiens, UniProt P10632); test: Inhibition of CYP2C8 in human liver microsomes assessed as reduction in 6 alpha-hydroxypaclitaxel metabolite formation incubated for 30 mins in presence of NADPH by LC-MS/MS analysis; format: ADME, Microsome
Cytochrome P450 2C8, sequence (P10632 whole entry): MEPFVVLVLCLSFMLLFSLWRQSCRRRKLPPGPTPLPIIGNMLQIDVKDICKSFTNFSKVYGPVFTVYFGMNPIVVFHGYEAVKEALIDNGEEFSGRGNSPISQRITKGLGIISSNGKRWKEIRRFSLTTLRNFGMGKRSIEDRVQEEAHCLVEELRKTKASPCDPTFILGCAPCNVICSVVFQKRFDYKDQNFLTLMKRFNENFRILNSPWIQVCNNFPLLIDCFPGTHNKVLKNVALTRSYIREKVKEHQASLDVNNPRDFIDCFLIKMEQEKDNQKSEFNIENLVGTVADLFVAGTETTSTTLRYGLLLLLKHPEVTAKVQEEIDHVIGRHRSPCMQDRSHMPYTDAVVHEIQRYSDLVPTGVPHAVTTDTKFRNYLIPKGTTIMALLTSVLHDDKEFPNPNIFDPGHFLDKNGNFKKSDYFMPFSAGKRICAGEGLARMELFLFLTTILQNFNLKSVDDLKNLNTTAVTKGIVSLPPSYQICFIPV

T3 sequence (P03952 20-390 limits assumed): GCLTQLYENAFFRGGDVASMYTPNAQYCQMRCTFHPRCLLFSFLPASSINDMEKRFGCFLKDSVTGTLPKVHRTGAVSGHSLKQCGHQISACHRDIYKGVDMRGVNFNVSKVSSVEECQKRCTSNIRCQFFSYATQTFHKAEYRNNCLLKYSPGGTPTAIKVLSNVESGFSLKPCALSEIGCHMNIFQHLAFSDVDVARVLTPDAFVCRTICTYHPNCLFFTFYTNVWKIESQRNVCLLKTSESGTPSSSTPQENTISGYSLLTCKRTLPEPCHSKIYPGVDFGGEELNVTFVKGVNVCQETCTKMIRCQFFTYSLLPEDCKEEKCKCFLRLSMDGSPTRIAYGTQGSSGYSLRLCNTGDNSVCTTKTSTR
T3 sequence (P03952 391-638 limits assumed): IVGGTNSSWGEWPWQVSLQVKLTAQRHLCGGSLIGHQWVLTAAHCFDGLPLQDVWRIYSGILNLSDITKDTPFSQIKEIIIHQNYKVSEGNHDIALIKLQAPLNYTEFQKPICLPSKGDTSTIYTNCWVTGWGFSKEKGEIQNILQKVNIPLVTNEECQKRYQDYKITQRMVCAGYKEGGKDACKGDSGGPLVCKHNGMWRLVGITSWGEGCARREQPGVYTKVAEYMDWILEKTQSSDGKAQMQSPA
T2 sequence (P08684 whole entry): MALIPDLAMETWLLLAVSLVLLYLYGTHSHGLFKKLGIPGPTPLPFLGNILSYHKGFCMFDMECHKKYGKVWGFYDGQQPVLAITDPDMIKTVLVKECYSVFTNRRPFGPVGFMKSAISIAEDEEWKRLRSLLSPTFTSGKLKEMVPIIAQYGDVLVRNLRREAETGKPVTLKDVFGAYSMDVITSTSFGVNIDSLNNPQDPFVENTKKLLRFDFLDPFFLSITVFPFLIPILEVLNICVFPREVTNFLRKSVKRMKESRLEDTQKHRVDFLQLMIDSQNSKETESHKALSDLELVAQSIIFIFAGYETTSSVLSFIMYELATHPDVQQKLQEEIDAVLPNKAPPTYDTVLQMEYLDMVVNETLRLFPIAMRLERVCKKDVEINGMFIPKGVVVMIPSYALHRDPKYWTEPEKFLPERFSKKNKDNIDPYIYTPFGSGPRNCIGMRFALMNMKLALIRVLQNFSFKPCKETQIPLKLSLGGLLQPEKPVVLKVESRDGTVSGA
Cytochrome P450 2D6, sequence (P10635 whole entry): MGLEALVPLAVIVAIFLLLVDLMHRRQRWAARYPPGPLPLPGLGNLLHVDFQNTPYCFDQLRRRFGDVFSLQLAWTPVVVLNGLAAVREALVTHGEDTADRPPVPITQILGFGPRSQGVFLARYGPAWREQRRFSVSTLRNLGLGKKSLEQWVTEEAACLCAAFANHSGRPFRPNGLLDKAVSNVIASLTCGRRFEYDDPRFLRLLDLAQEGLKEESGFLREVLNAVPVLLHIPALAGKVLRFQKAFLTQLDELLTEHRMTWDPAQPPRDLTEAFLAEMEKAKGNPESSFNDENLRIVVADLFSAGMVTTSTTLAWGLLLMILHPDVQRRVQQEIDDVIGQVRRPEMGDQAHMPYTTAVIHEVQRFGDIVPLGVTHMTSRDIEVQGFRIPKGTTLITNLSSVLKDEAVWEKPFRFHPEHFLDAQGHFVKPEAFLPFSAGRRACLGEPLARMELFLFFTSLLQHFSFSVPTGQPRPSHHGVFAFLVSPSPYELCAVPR
Cytochrome P450 2C19, sequence (P33261 whole entry): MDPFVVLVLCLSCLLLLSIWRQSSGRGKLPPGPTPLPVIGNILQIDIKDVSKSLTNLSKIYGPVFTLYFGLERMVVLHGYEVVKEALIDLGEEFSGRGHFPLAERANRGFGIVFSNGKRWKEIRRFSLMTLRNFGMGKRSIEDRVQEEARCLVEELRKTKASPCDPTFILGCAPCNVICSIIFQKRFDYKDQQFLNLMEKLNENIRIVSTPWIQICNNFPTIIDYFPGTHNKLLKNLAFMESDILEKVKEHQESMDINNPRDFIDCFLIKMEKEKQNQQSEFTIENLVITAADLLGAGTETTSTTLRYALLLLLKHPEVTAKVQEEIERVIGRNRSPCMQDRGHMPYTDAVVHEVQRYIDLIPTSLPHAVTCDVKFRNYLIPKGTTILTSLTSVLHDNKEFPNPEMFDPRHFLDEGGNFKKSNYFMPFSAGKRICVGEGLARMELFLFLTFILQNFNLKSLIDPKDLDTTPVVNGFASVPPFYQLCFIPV
Cytochrome P450 2C9, sequence (P11712 whole entry): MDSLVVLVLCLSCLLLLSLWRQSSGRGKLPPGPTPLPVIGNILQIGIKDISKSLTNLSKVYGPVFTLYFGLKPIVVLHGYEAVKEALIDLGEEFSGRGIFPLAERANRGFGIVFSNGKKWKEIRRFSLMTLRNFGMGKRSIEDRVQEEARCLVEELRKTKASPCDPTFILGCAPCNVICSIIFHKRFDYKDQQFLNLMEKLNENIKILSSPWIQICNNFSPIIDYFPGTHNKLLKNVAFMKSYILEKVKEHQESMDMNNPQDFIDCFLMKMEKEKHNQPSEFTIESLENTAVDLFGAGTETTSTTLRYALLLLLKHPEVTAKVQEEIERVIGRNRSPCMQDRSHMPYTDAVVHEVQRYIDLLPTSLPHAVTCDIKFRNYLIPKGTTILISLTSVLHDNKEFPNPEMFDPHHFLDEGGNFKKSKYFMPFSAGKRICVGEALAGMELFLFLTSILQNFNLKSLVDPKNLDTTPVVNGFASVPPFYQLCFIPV
Voltage-gated inwardly rectifying potassium channel KCNH2, sequence (Q12809 whole entry): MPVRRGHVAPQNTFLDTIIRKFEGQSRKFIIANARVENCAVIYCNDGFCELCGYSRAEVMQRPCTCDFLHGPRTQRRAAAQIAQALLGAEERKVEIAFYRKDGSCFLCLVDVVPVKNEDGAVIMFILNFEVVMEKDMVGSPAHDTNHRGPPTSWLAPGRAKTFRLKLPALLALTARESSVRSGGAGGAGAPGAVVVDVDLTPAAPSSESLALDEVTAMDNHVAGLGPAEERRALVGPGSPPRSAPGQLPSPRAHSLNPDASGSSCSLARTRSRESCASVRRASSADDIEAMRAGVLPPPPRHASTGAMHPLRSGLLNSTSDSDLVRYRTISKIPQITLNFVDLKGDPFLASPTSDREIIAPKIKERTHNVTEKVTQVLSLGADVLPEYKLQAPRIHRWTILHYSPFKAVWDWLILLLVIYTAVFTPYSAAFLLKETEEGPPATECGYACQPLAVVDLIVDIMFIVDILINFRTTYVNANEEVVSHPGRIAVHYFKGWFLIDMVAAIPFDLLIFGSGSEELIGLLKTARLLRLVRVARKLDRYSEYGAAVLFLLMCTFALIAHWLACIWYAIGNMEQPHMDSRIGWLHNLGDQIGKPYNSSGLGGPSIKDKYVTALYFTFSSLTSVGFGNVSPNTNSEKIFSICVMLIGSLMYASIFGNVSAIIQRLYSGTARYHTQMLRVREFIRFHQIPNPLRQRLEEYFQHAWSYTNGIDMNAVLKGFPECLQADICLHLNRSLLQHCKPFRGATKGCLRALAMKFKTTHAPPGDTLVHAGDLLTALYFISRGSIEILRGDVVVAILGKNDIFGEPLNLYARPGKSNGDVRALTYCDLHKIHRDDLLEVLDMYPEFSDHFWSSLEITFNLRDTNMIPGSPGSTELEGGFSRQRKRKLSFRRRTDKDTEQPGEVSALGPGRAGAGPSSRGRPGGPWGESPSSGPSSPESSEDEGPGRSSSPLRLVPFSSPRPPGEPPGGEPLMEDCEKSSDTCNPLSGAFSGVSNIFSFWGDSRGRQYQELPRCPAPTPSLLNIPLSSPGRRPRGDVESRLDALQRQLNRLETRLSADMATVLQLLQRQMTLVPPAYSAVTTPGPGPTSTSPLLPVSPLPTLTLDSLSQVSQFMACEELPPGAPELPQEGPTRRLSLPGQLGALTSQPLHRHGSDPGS
Cytochrome P450 2B6, sequence (P20813 whole entry): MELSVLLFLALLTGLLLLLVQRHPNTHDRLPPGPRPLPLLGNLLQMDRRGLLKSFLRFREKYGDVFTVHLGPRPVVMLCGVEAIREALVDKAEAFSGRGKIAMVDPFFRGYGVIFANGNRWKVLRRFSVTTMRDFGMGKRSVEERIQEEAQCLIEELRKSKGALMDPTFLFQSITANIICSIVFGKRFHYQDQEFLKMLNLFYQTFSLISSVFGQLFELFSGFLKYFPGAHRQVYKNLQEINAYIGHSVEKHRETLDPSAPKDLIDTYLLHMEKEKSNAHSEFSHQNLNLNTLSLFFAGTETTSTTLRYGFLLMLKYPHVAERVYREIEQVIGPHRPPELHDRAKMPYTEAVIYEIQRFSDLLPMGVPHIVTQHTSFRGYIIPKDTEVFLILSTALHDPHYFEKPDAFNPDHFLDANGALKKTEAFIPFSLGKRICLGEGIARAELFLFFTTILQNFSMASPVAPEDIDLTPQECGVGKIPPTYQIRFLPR

Compound | Papp [1] | microsomal intrinsic clearance [2] [µL/min] | clearance [5] [mL/min/kg] | clearance [6] [mL/min/kg] | LBF [7] [%] | LBF [8] [%] | Vdss [9] [L/kg] | t1/2 [10] [h] | F [12] [%] | F [13] [%] | IC50 [14] [µM] | IC50 (Cytochrome P450 1A2) [µM] | IC50 (Cytochrome P450 2C9) [µM] | IC50 (Cytochrome P450 2C19) [µM] | IC50 (Cytochrome P450 2D6) [µM] | IC50 (Cytochrome P450 3A4 [15]) [µM] | IC50 (Cytochrome P450 3A4 [16]) [µM] | IC50 (Plasma kallikrein [17]) [µM] | IC50 (Plasma kallikrein [18]) [µM] | solubility kinetic [19] [µg/mL] | other results
COc1ccnc(CNC(=O)c2cn(Cc3ccc(Cn4ccccc4=O)cc3)nc2C(F)(F)F)c1F | 17 10^-6 cm/s | 49 | 11.1 | 15.9 | 14 | 48 | 0.63 | 1.1 | 97 | 32 | > 33 | > 25 | > 25 | > 25 | > 25 | > 25 | > 25 | 0.076 | – | – | Therm_solubility ([3]; simulated gi fluid, pH 6.5, 4 h): 20 µg/mL; Therm_solubility ([4]; buffer, pH 1.6, 4 h): 690 µg/mL; t1/2 [11]: 0.9 h
COCc1nn(Cc2ccc(Cn3ccccc3=O)cc2)cc1C(=O)NCc1c(C#N)ccc(OC)c1F | 14 10^-6 cm/s | 58 | 27.6 | – | 35 | – | – | 1.1 | 20 | – | – | – | – | – | – | – | – | – | 0.001 | > 120 | solubility kinetic [20]: > 120 µg/mL; solubility thermodynamic at 4 h ([3]; FaSSIF, pH 6.5, read-out: Therm_solubility): 31 µg/mL (≈ 60.1 µM); solubility thermodynamic at 4 h ([4]; FaSSGF, pH 1.6, read-out: Therm_solubility): 21 µg/mL (≈ 40.7 µM)
COCc1nn(Cc2ccc(Cn3ccccc3=O)cc2)cc1C(=O)NCc1c(F)ccc(OC)c1F | 18 10^-6 cm/s | 92 | 23.7 | 24.5 | 30 | 74 | 0.36 | 0.7 | 64 | 16 | > 33 | > 25 | 13 | > 25 | > 25 | 19 | 11 | 0.5 | 0.006 | > 120 | solubility kinetic [20]: > 120 µg/mL; Therm_solubility [21]: 9 µg/mL; Therm_solubility [22]: 9 µg/mL; IC50 (Cytochrome P450 2B6): > 25 µM; IC50 (Cytochrome P450 2C8): 14 µM
